In ChEMBL document CHEMBL1144492, “Novel T-type calcium channel blockers: dioxoquinazoline carboxamide derivatives” (Bioorg Med Chem, 2007):
The source made the active and inactive calls. No cut-off for these calls is given here.

Each compound was assayed against T1, Voltage-dependent T-type calcium channel subunit alpha-1G (Homo sapiens, UniProt O43497) (assay: Inhibition of T-type calcium channel Cav3.1 with alpha-1G subunit by patch clamp assay). Conditions: not given.
T1 sequence (O43497 whole entry): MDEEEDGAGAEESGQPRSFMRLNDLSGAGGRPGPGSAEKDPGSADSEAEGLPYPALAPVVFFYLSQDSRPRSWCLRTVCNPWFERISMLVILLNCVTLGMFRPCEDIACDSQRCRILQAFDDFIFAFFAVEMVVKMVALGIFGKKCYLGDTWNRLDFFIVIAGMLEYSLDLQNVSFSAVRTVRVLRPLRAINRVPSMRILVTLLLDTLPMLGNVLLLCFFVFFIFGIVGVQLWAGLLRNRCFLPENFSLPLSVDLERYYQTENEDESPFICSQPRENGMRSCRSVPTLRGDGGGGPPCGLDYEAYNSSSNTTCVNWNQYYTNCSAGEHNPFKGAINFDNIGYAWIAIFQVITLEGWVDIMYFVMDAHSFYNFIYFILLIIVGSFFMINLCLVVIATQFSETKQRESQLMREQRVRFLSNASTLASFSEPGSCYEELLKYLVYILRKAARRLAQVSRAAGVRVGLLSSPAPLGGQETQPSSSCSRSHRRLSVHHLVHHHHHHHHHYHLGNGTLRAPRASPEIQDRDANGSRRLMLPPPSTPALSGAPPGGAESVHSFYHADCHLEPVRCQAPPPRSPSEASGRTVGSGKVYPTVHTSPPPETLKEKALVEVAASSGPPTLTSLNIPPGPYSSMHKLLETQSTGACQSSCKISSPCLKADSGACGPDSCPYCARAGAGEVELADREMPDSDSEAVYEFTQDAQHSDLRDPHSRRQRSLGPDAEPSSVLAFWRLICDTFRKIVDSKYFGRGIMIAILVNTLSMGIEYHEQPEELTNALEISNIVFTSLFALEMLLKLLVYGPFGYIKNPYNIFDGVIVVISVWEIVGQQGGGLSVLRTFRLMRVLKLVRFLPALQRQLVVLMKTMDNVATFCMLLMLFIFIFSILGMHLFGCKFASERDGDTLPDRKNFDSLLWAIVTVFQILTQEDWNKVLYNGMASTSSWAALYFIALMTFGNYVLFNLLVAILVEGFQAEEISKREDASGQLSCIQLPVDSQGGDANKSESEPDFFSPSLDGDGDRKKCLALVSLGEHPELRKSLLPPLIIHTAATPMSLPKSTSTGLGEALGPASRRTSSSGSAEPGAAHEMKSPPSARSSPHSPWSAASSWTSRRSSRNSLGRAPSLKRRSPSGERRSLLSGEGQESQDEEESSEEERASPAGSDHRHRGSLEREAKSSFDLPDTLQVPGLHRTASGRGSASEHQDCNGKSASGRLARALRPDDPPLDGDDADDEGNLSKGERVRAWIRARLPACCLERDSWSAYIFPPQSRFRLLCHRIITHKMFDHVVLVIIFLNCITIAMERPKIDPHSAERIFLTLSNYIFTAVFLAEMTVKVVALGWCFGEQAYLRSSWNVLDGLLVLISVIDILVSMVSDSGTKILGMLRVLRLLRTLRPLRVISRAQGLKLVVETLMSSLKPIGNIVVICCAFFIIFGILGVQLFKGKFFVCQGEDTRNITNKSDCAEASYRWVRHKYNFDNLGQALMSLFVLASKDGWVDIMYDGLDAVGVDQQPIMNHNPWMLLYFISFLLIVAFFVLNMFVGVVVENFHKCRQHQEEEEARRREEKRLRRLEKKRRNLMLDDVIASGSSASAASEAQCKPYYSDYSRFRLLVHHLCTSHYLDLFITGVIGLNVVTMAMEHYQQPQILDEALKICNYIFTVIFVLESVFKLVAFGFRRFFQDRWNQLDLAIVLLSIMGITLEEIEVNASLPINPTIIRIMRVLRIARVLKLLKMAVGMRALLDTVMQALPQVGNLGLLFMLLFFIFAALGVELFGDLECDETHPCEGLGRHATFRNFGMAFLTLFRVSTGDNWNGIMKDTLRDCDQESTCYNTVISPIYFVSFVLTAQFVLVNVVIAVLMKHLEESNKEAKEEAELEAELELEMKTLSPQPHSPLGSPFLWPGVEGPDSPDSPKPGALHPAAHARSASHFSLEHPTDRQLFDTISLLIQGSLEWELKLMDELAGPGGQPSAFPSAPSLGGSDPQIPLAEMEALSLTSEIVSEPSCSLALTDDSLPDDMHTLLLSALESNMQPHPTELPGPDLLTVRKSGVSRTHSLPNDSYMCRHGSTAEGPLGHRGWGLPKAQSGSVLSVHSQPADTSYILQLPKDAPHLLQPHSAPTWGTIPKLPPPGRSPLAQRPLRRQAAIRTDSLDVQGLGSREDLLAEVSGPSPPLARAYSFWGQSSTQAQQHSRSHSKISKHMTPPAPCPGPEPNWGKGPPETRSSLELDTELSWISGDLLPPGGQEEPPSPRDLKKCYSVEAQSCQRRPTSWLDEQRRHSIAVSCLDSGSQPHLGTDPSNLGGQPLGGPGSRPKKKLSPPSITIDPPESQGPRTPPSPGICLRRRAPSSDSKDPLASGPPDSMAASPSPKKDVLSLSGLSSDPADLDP

SMILES | IC50 [µM]
CCC1CCCCN1CCCNC(=O)c1ccc2c(=O)n(Cc3ccccc3Cl)c(=O)[nH]c2c1 (centres undefined) | 2.79
CCC1CCCCN1CCNC(=O)c1ccc2c(=O)n(Cc3ccc(Cl)cc3)c(=O)[nH]c2c1 (centres undefined) | 3.38
CC1CCCCN1CCCNC(=O)c1ccc2c(=O)n(Cc3ccc(Cl)cc3)c(=O)[nH]c2c1 (centres undefined) | 3.72
CC1CCCCN1CCCNC(=O)c1ccc2c(=O)n(Cc3ccc(F)cc3)c(=O)[nH]c2c1 (centres undefined) | 4.63
O=C(NCCCN1CCCCC1)c1ccc2c(=O)n(Cc3ccc(Cl)cc3)c(=O)[nH]c2c1 | 1.95
O=C(NCCN1CCCCC1)c1ccc2c(=O)n(Cc3cccc(F)c3)c(=O)[nH]c2c1 | 16.9
CCC1CCCCN1CCNC(=O)c1ccc2c(=O)n(Cc3ccc(OC)cc3)c(=O)[nH]c2c1 (centres undefined) | 5.97
CCC1CCCCN1CCNC(=O)c1ccc2c(=O)n(Cc3ccc(F)cc3)c(=O)[nH]c2c1 (centres undefined) | 7.98
O=C(NCCN1CCCC1)c1ccc2c(=O)n(Cc3ccc(Cl)cc3)c(=O)[nH]c2c1 | 2.46
O=C(NCCN1CCCC1)c1ccc2c(=O)n(C3CCCCC3)c(=O)[nH]c2c1 | 7.96
O=C(NCCN1CCCCC1)c1ccc2c(=O)n(Cc3ccc(Cl)cc3)c(=O)[nH]c2c1 | 2.08
CCC1CCCCN1CCCNC(=O)c1ccc2c(=O)n(Cc3ccc(F)cc3)c(=O)[nH]c2c1 (centres undefined) | 3.31
CCC1CCCCN1CCCNC(=O)c1ccc2c(=O)n(Cc3ccc(Cl)cc3)c(=S)[nH]c2c1 (centres undefined) | 0.1
O=C(NCCN1CCCCC1)c1ccc2c(=O)n(Cc3ccc(F)cc3)c(=O)[nH]c2c1 | 9.23
CCC1CCCCN1CCCNC(=O)c1ccc2c(=O)n(Cc3ccc(Cl)cc3)c(=O)[nH]c2c1 (centres undefined) | 1.52

The compounds below were run against T1, Voltage-dependent T-type calcium channel subunit alpha-1G (assay: Inhibition of T-type calcium channel Cav3.1 with alpha-1G subunit expressed in HEK293 cells at 100 uM by FDSS6000 assay). Conditions: 10 uM, in the assay text read “at 10 uM” for “at 100 uM”.
Format: cell-based
In short: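 HEK293 cells stably expressing α1G plus Kir2.1, grown in DMEM/10% FBS with geneticin and puromycin, plated at 4 × 10^4 cells/well and used next day. Loaded 60 min at room temperature with 5 µM fluo3/AM in Hepes-buffered saline, pH 7.4. Channels opened by depolarization with 70 mM KCl in buffer containing 10 mM CaCl2. Rise in intracellular Ca2+ read by fluorescence on FDSS6000.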

SMILES | inhibition [%]
O=C(NCCCN1CCCC1)c1ccc2c(=O)n(Cc3ccccc3Cl)c(=O)[nH]c2c1 | 6.2
O=C(NCCCN1CCOCC1)c1ccc2c(=O)n(Cc3ccc(Cl)cc3)c(=O)[nH]c2c1 | 9.7

Same assay, conditions: 100 uM

SMILES | inhibition [%] | Activity
CN1CCN(CCCNC(=O)c2ccc3c(=O)n(Cc4ccc(F)cc4)c(=O)[nH]c3c2)CC1 | 25.5 | 
COc1cccc(-n2c(=O)[nH]c3cc(C(=O)NCCCN4CCCCC4C)ccc3c2=O)c1 (centres undefined) | 12.3 | 
O=C(NCCCN1CCOCC1)c1ccc2c(=O)n(-c3ccc(F)cc3)c(=O)[nH]c2c1 | 9.2 | 
CCCn1c(=O)[nH]c2cc(C(=O)NCCCN3CCCCC3C)ccc2c1=O (centres undefined) | 12.5 | 
COc1ccc(Cn2c(=O)[nH]c3cc(C(=O)NCCCN4CCCC4)ccc3c2=O)cc1 | 26.8 | 
O=C(NCCN1CCCC1)c1ccc2c(=O)n(Cc3ccc(F)cc3)c(=O)[nH]c2c1 | 47.2 | 
O=C(NCCCN1CCOCC1)c1ccc2c(=O)n(Cc3ccc(F)cc3)c(=O)[nH]c2c1 |  | inactive
CN1CCN(CCCNC(=O)c2ccc3c(=O)n(C)c(=O)[nH]c3c2)CC1 | 3.4 | 
O=C(NCCCN1CCOCC1)c1ccc2c(=O)n(C3CCCCC3)c(=O)[nH]c2c1 | 36.3 | 
CC1CCCCN1CCCNC(=O)c1ccc2c(=O)n(Cc3ccc(F)cc3)c(=O)[nH]c2c1 (centres undefined) | 56.6 | 
CN1CCN(CCCNC(=O)c2ccc3c(=O)n(Cc4ccccc4F)c(=O)[nH]c3c2)CC1 | 7.3 | 
COc1ccc(-n2c(=O)[nH]c3cc(C(=O)NCCCN4CCCC4)ccc3c2=O)cc1 |  | inactive
CCCn1c(=O)[nH]c2cc(C(=O)NCCCN3CCN(C)CC3)ccc2c1=O |  | inactive
COc1ccc(Cn2c(=O)[nH]c3cc(C(=O)NCCCN4CCCCC4C)ccc3c2=O)cc1 (centres undefined) | 42.3 | 
O=C(NCCN1CCCCC1)c1ccc2c(=O)n(Cc3cccc(F)c3)c(=O)[nH]c2c1 | 64.6 | 
CC1CCCCN1CCCNC(=O)c1ccc2c(=O)n(Cc3cccc(F)c3)c(=O)[nH]c2c1 (centres undefined) | 47.8 | 
COc1ccc(-n2c(=O)[nH]c3cc(C(=O)NCCCN4CCN(C)CC4)ccc3c2=O)cc1 |  | inactive
COc1cccc(-n2c(=O)[nH]c3cc(C(=O)NCCN4CCCCC4)ccc3c2=O)c1 |  | inactive
COc1cccc(Cn2c(=O)[nH]c3cc(C(=O)NCCCN4CCN(C)CC4)ccc3c2=O)c1 | 20.1 | 
COc1ccc(Cn2c(=O)[nH]c3cc(C(=O)NCCN4CCOCC4)ccc3c2=O)cc1 |  | inactive
O=C(NCCN1CCCC1)c1ccc2c(=O)n(Cc3ccccc3F)c(=O)[nH]c2c1 | 24.9 | 

SMILES | inhibition [%] | Activity
O=C(NCCCN1CCCC1)c1ccc2c(=O)n(Cc3cccc(F)c3)c(=O)[nH]c2c1 | 9.8 | 
O=C(NCCN1CCCCC1)c1ccc2c(=O)n(-c3cccc(F)c3)c(=O)[nH]c2c1 | 3.4 | 
COc1ccccc1-n1c(=O)[nH]c2cc(C(=O)NCCCN3CCCC3)ccc2c1=O | 1.5 | 
COc1cccc(-n2c(=O)[nH]c3cc(C(=O)NCCN4CCCC4)ccc3c2=O)c1 | 13.1 | 
CCCn1c(=O)[nH]c2cc(C(=O)NCCN3CCCC3)ccc2c1=O | 6.7 | 
CC1CCCCN1CCCNC(=O)c1ccc2c(=O)n(Cc3ccccc3F)c(=O)[nH]c2c1 (centres undefined) | 13.9 | 
COc1ccc(Cn2c(=O)[nH]c3cc(C(=O)NCCCN4CCOCC4)ccc3c2=O)cc1 | 36 | 
COc1cccc(Cn2c(=O)[nH]c3cc(C(=O)NCCCN4CCOCC4)ccc3c2=O)c1 | 28.9 | 
COc1ccc(Cn2c(=O)[nH]c3cc(C(=O)NCCN4CCCC4)ccc3c2=O)cc1 | 39.4 | 
O=C(NCCN1CCCC1)c1ccc2c(=O)n(-c3cccc(F)c3)c(=O)[nH]c2c1 | 4.3 | 
CCCn1c(=O)[nH]c2cc(C(=O)NCCCN3CCOCC3)ccc2c1=O | 9.2 | 
Cn1c(=O)[nH]c2cc(C(=O)NCCN3CCCC3)ccc2c1=O |  | inactive
O=C(NCCCN1CCCC1)c1ccc2c(=O)n(Cc3ccc(F)cc3)c(=O)[nH]c2c1 | 34.2 | 
O=C(NCCN1CCCCC1)c1ccc2c(=O)n(-c3ccc(F)cc3)c(=O)[nH]c2c1 | 12.5 | 
COc1ccc(-n2c(=O)[nH]c3cc(C(=O)NCCCN4CCCCC4C)ccc3c2=O)cc1 (centres undefined) | 1.5 | 
O=C(NCCCN1CCOCC1)c1ccc2c(=O)n(-c3cccc(F)c3)c(=O)[nH]c2c1 | 15.1 | 
CC1CCCCN1CCCNC(=O)c1ccc2c(=O)n(-c3cccc(F)c3)c(=O)[nH]c2c1 (centres undefined) |  | inactive
COc1cccc(-n2c(=O)[nH]c3cc(C(=O)NCCCN4CCCC4)ccc3c2=O)c1 |  | inactive
COc1ccccc1Cn1c(=O)[nH]c2cc(C(=O)NCCCN3CCCCC3C)ccc2c1=O (centres undefined) | 12.7 | 
CCCn1c(=O)[nH]c2cc(C(=O)NCCN3CCCCC3)ccc2c1=O | 18 | 
O=C(NCCN1CCCC1)c1ccc2c(=O)n(C3CCCCC3)c(=O)[nH]c2c1 | 57.7 | 

SMILES | inhibition [%] | Activity
COc1ccc(-n2c(=O)[nH]c3cc(C(=O)NCCN4CCCC4)ccc3c2=O)cc1 | 10.5 | 
COc1cccc(Cn2c(=O)[nH]c3cc(C(=O)NCCN4CCCC4)ccc3c2=O)c1 | 27.8 | 
O=C(NCCN1CCCCC1)c1ccc2c(=O)n(-c3ccccc3F)c(=O)[nH]c2c1 | 7.2 | 
O=C(NCCN1CCCC1)c1ccc2c(=O)n(-c3ccccc3F)c(=O)[nH]c2c1 | 6.5 | 
CCC1CCCCN1CCCNC(=O)c1ccc2c(=O)n(Cc3ccc(F)cc3)c(=O)[nH]c2c1 (centres undefined) | 68.3 | 
COc1cccc(Cn2c(=O)[nH]c3cc(C(=O)NCCCN4CCCCC4C)ccc3c2=O)c1 (centres undefined) | 36.9 | 
COc1cccc(Cn2c(=O)[nH]c3cc(C(=O)NCCN4CCCCC4)ccc3c2=O)c1 | 62.9 | 
O=C(NCCCN1CCCC1)c1ccc2c(=O)n(-c3cccc(F)c3)c(=O)[nH]c2c1 |  | inactive
COc1cccc(Cn2c(=O)[nH]c3cc(C(=O)NCCCN4CCCC4)ccc3c2=O)c1 | 13.2 | 
O=C(NCCN1CCCCC1)c1ccc2c(=O)n(Cc3ccc(F)cc3)c(=O)[nH]c2c1 | 65 | 
O=C(NCCN1CCCCC1)c1ccc2c(=O)n(C3CCCCC3)c(=O)[nH]c2c1 | 52.2 | 
Cn1c(=O)[nH]c2cc(C(=O)NCCN3CCCCC3)ccc2c1=O | 17.6 | 
O=C(NCCCN1CCOCC1)c1ccc2c(=O)n(-c3ccccc3F)c(=O)[nH]c2c1 | 2.8 | 
CC1CCCCN1CCCNC(=O)c1ccc2c(=O)n(C3CCCCC3)c(=O)[nH]c2c1 (centres undefined) | 48.3 | 
O=C(NCCN1CCOCC1)c1ccc2c(=O)n(-c3ccc(F)cc3)c(=O)[nH]c2c1 |  | inactive
O=C(NCCN1CCOCC1)c1ccc2c(=O)n(-c3cccc(F)c3)c(=O)[nH]c2c1 | 3.8 | 
CC1CCCCN1CCCNC(=O)c1ccc2c(=O)n(C)c(=O)[nH]c2c1 (centres undefined) | 8.5 | 
CN1CCN(CCCNC(=O)c2ccc3c(=O)n(Cc4cccc(F)c4)c(=O)[nH]c3c2)CC1 | 8.3 | 
CCCn1c(=O)[nH]c2cc(C(=O)NCCN3CCOCC3)ccc2c1=O |  | inactive
CN1CCN(CCCNC(=O)c2ccc3c(=O)n(-c4ccccc4F)c(=O)[nH]c3c2)CC1 | 2.4 | 
